≈ marks a conversion by molar mass, not a printed value. Read-outs that look alike come from different tables or passages of the source. Positions of bridges follow the written chain, without caps; N, C: chain ends. Non-standard residues stand in square brackets, D forms with d. Residues, ends and D or L forms follow the SMILES beside them. No end group written: not given here. *: point of attachment. X1 = CC[C@H](C)CCCCC(=O)*; Dab = NCC[C@H](N)C(=O)O
Assays:
bacteria = details: cited from earlier work
E. coli = details: cited from earlier work
Human liver HepG2 cells = format: cell-based
human red blood cells = assay: Hemolytic assay; format: cell-based; details: 2% hRBC, 37°C, 1 h; for hemolysis: relative to 1% Triton X-100
E. coli E423-17 = format: cell-based
S. aureus USA300 [1] = format: cell-based; details: for MIC in the presence of 150 mM NaCl: S. aureus; for activity against S. aureus USA300 under all these conditions: pH 6.2/8.1, 150 mM NaCl, human serum
S. epidermidis 1457 = format: cell-based
A. baumannii B28-16 = format: cell-based
[2] = system: Human keratinocytes (HaCaT); assay: Cytotoxicity assay; format: cell-based; details: 24 h, MTS
P. aeruginosa E411-17 [3] = assay: Killing kinetics; format: cell-based; details: 4 × MIC, ~10^5 CFU/mL in MHB, 37°C, CFU count
P. aeruginosa E411-17 [4] = assay: Effects of pH, salts and serum on peptide activity; format: cell-based; details: different pH, salt and serum conditions
K. pneumoniae E406-17 = format: cell-based; details: not shown
P. aeruginosa E411-17 [5] = format: cell-based
S. aureus USA300 [6] = format: cell-based
MRSA USA300 = assay: Killing kinetics; format: cell-based, S. aureus; details: 4 × MIC, ~10^5 CFU/mL in MHB, 37°C, CFU count
Summary of the method: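 MRSA USA300 was grown in MHB to OD600 ~0.3, then diluted to OD600 0.001 (~10⁵ CFU/mL). 1 mL was incubated at 37°C with test compound or reference antibiotic at 4× MIC. At 15, 30, 60, 90 and 120 min, 50 μL was serially diluted in PBS and plated on mannitol salt agar. CFU were counted after overnight growth at 37°C.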

[7] = Table 3, sequence reversal experiment

LLGDFFRKSK-NH2 [LL-10]
antibacterial activity in the standard Mueller Hinton Broth (MHB) (bacteria): not antibacterial

KRIVQRIK-NH2 [KR-8]
antibacterial activity in the standard Mueller Hinton Broth (MHB) (bacteria): not antibacterial

RIKDFLRNLV-NH2 [RIK-10]
activity against E. coli in standard MHB (E. coli): active

RKSKEKIGK-NH2 [RK-9]
antibacterial activity in the standard Mueller Hinton Broth (MHB) (bacteria): not antibacterial

KRWWQWWK-NH2 [KR-8+]
LC50, HepG2 (Human liver HepG2 cells; 24 h, MTS): 12.5 µM | HC10 (10% hemolytic concentration) (human red blood cells): 300 µM | hemolysis (human red blood cells; at 400 μM): 18% | minimal inhibitory concentration (MIC), E. coli E423-17 (E. coli E423-17; E423-17): 4 to 8 µM | MIC in the presence of 150 mM NaCl (S. aureus USA300 [1]): 16 to 32 µM | minimal inhibitory concentration (MIC), S. epidermidis 1457 (S. epidermidis 1457; 1457): 16 µM | minimal inhibitory concentration (MIC), A. baumannii B28-16 (A. baumannii B28-16): 16 µM

CC[C@H](C)CCCCC(=O)N[C@@H](CCN)C(=O)N[C@H](C(=O)N[C@@H](CCN)C(=O)N[C@H]1CCNC(=O)[C@H]([C@@H](C)O)NC(=O)[C@H](CCN)NC(=O)[C@H](CCN)NC(=O)[C@H](CC(C)C)NC(=O)[C@@H](CC(C)C)NC(=O)[C@H](CCN)NC1=O)[C@@H](C)O [Colistin, reference compound] (X1-[Dab]T[Dab][Dab][Dab][dL]L[Dab][Dab]T; lactam 4-C (inferred); N-terminus assumed)
toxicity to HepG2 (Human liver HepG2 cells; 24 h, MTS): subtle effects | toxicity to HaCaT ([2]; at 100 μM): little toxicity | lysis of human red blood cells (human red blood cells; at 400 μM, 545 nm): did not lyse | time to eliminate P. aeruginosa (P. aeruginosa E411-17 [3]): 30 min | activity against P. aeruginosa under all the conditions tested (P. aeruginosa E411-17 [4]): retained pseudomonacidal activity | activity against S. aureus USA300 under all these conditions (S. aureus USA300 [1]): inactive

RWKRFLRNWV-NH2 [RIK-10+]
LC50, HepG2 (Human liver HepG2 cells; 24 h, MTS): 100 µM | 50% lethal concentration (LC50), HaCaT [2]: 100 µM | hemolysis (human red blood cells; at 400 μM): 18% | minimal inhibitory concentration (MIC), E. coli E423-17 (E. coli E423-17; E423-17): 4 µM | MIC, K. pneumoniae E406-17 (K. pneumoniae E406-17): 32 µM | minimal inhibitory concentration (MIC), P. aeruginosa E411-17 (P. aeruginosa E411-17 [5]; [7]): 4 µM | MIC in the presence of 150 mM NaCl (S. aureus USA300 [1]): > 32 µM | minimal inhibitory concentration (MIC), S. epidermidis 1457 (S. epidermidis 1457; 1457): 64 µM | minimal inhibitory concentration (MIC), A. baumannii B28-16 (A. baumannii B28-16): 8 µM | minimal inhibitory concentration (MIC), S. aureus USA 300 (S. aureus USA300 [6]; [7]): 16 µM

LWGRFFRKWK-NH2 [LL-10+]
toxicity to HepG2 (Human liver HepG2 cells): subtle effects | LC50, HepG2 (Human liver HepG2 cells; 24 h, MTS): > 100 µM | HC10 (10% hemolytic concentration) (human red blood cells): > 400 µM | minimal inhibitory concentration (MIC), E. coli E423-17 (E. coli E423-17; [7]): 32 µM | MIC in the presence of 150 mM NaCl (S. aureus USA300 [1]): > 32 µM | minimal inhibitory concentration (MIC), S. epidermidis 1457 (S. epidermidis 1457; [7]): 32 µM | minimal inhibitory concentration (MIC), A. baumannii B28-16 (A. baumannii B28-16): 64 µM | minimal inhibitory concentration (MIC), S. aureus USA 300 (S. aureus USA300 [6]; [7]): 16 µM

RWWKKWWGK-NH2 [RK-9+]
toxicity to HepG2 (Human liver HepG2 cells): subtle effects | LC50, HepG2 (Human liver HepG2 cells; 24 h, MTS): > 100 µM | HC10 (10% hemolytic concentration) (human red blood cells): > 400 µM | minimal inhibitory concentration (MIC), E. coli E423-17 (E. coli E423-17; E423-17): 4 to 8 µM | minimal inhibitory concentration (MIC), P. aeruginosa E411-17 (P. aeruginosa E411-17 [5]; E411-17): 16 µM | MIC in the presence of 150 mM NaCl (S. aureus USA300 [1]): 16 to 32 µM

CCCCCCCCCC(=O)N[C@@H](Cc1c[nH]c2ccccc12)C(=O)N[C@H](CC(N)=O)C(=O)N[C@@H](CC(=O)O)C(=O)N[C@@H]1C(=O)NCC(=O)N[C@@H](CCCN)C(=O)N[C@@H](CC(=O)O)C(=O)N[C@H](C)C(=O)N[C@@H](CC(=O)O)C(=O)NCC(=O)N[C@H](CO)C(=O)N[C@@H]([C@H](C)CC(=O)O)C(=O)N[C@@H](CC(=O)c2ccccc2N)C(=O)O[C@@H]1C [Daptomycin, reference compound]
toxicity to HepG2 (Human liver HepG2 cells; 24 h, MTS): subtle effects | time to kill MRSA USA300 (MRSA USA300): ~90 min | activity against P. aeruginosa under all the conditions tested (P. aeruginosa E411-17 [4]): did not display any activity | activity against S. aureus USA300 under all these conditions (S. aureus USA300 [1]): remained potent | minimal inhibitory concentration (MIC), S. epidermidis 1457 (S. epidermidis 1457; 1457): 0.5 µM (≈ 0.81 µg/mL) | minimal inhibitory concentration (MIC), S. aureus USA 300 (S. aureus USA300 [6]; USA300): 0.5 µM (≈ 0.81 µg/mL)

— article PMC12744306 (Probiotics and antimicrobial proteins, 2024)
